Data set [1] concerns Rattus norvegicus. Put plainly: Toxicity in Wistar rat assessed as change in water intake at 40 mg/kg, po administered five times per week for 4 weeks. Type of data set: organism-based. Set-up: dose 40 mg/kg, route oral. The conditions noted are these: in vivo, 672 h. In a few lines: (§1)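 Male Wistar rats, six per group, dosed by gavage in water/Tween 80 (97:3) five times weekly for 4 weeks, with or without DMH (four sc injections of 40 mg/kg in the first 2 weeks). Body weight and water intake recorded daily; mean ± SD.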

The subject of data set [2] is Rattus norvegicus. Kind of data set: Toxicity in Wistar rat assessed as body weight gain at 10 to 40 mg/kg, po administered daily for 7 days. The data set is classed as organism-based. Set-up: dose 10-40 mg/kg, route oral. Conditions: in vivo, 168 h. In a few lines: (§2)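 Male Wistar rats, six per group, compound dosed by gavage in water/Tween 80 (97:3) daily for 7 days, with or without DMH 40 mg/kg sc. Body weight and water intake recorded daily; mean ± SD.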

For data set [3], the system named is Rattus norvegicus. Put plainly: Anticarcinogenic activity in Wistar rat colon assessed as reduction in frequency of DMH-induced aberrant crypt foci in distal segment at 10 to 40 mg/kg, po administered five times per week for 4 weeks. The data set is classed as functional, organism-based. In a few lines:
(§3)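 Male Wistar rats (~120 g, 4−5 weeks old, 1 week acclimation), six per group. Compound in water/Tween 80 (97:3) given by gavage five times weekly for 4 weeks. DMH dissolved in EDTA solution, 160 mg/kg total given as four sc injections of 40 mg/kg, twice weekly over the first 2 weeks. Colons formalin-fixed 24 h, stained with 0.02% methylene blue; 50 fields per segment at 100×; ACF counted, mean ± SD, ANOVA/Tukey.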

Data set [4] deals with Rattus norvegicus. Put plainly: Anticarcinogenic activity in Wistar rat colon assessed as reduction in frequency of DMH-induced aberrant crypt foci in middle segment at 10 to 40 mg/kg, po administered five times per week for 4 weeks. The data set is classed as functional, organism-based. In a few lines: as §3
The subject of data set [5] is Rattus norvegicus. Kind of data set: Toxicity in Wistar rat assessed as change in water intake at 10 to 40 mg/kg, po administered daily for 7 days. Further details: dose 10-40 mg/kg, route oral. The conditions noted are these: in vivo, 168 h. Type of data set: organism-based. An outline of the steps:
as §2

Data set [6] concerns Rattus norvegicus. Kind of data set: Antigenotoxic activity in Wistar rat peripheral blood assessed as reduction in DMH-induced increase in nucleoids at 10 mg/kg, po administered daily for 7 days. Type of data set: functional. Set-up: scale not given: the % may be the effect or the level left. In a few lines: (§4)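 Male Wistar rats, six per group. Compound in water/Tween 80 (97:3) given by daily gavage for 7 days. DMH 40 mg/kg sc given 4 h before sampling on day 7. Cells used only at ≥80% viability. Scoring: 100 nucleoids per animal visually classed 0–3 by tail length relative to head diameter. % reduction = (DMH − treated)/(DMH − negative control) × 100, based on damaged cells.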

The subject of data set [7] is Rattus norvegicus. Kind of data set: Antigenotoxic activity in Wistar rat peripheral blood assessed as reduction in DMH-induced increase in nucleoids at 40 mg/kg, po administered daily for 7 days. The data set is classed as functional. Further details: scale not given: the % may be the effect or the level left. In a few lines:
as §4

Data set [8] has as its system Rattus norvegicus. Put plainly: Antigenotoxic activity in Wistar rat peripheral blood assessed as reduction in DMH-induced increase in nucleoids at 20 mg/kg, po administered daily for 7 days. Set-up: scale not given: the % may be the effect or the level left. Type of data set: functional. An outline of the steps: as §4
Data set [9] deals with Rattus norvegicus. Kind of data set: Anticarcinogenic activity in Wistar rat colon assessed as reduction in frequency of DMH-induced aberrant crypt foci in proximal segment at 10 to 40 mg/kg, po administered five times per week for 4 weeks. Type of data set: functional, organism-based. An outline of the steps:
as §3

Data set [10] has as its system Rattus norvegicus. Put plainly: Toxicity in Wistar rat assessed as body weight gain at 40 mg/kg, po administered five times per week for 4 weeks. The data set is classed as organism-based. Set-up: dose 40 mg/kg, route oral. The conditions noted are these: in vivo, 672 h. An outline of the steps:
as §1

Calls of active or inactive are those of the source. The rule behind the calls is not given here.

Turning to `O=C1OC[C@H](Cc2ccc3c(c2)OCO3)[C@H]1Cc1ccc2c(c1)OCO2` [HINOKININ], the Activity result is given as “Non-toxic” with Rattus norvegicus [1]; “Non-toxic” in the data set on Rattus norvegicus [2]; “Non-toxic” in the data set on Rattus norvegicus [5]; 43.2% in the data set on Rattus norvegicus [6]; 54.7% with Rattus norvegicus [7]; 50.4% in the data set on Rattus norvegicus [8]. For the same molecule, in the data set with Rattus norvegicus [10], the Activity result is given as “Non-toxic”. Further, the outcome with Rattus norvegicus [3] and with Rattus norvegicus [4] was Active. Further, the result with Rattus norvegicus [9] was inactive.

Source of the values: ChEMBL document CHEMBL3351743, “Chemopreventive effects of (-)-hinokinin against 1,2-dimethylhydrazine-induced genotoxicity and preneoplastic lesions in rat colon” (J Nat Prod, 2014).
